These results are taken from ChEMBL document CHEMBL1821716, “Pyrazolopyridine inhibitors of B-RafV600E. Part 2: structure-activity relationships” (Bioorg Med Chem Lett, 2011).

Assay [1] addresses Proto-oncogene tyrosine-protein kinase Src (Homo sapiens) (UniProt P12931). Briefly: Inhibition of SRC at 1 uM. In outline:
(§1)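 Kinase selectivity panel reported as percent inhibition of each kinase at a single test-compound concentration. Values are means of at least two experiments.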

For assay [2], the target named is Tyrosine-protein kinase Lck (Homo sapiens) (UniProt P06239). In words: Inhibition of LCK at 1 uM. In outline:
as §1

Assay [3] has as its target T1, Aurora kinase A (Homo sapiens) (UniProt O14965).
T1 sequence (whole entry): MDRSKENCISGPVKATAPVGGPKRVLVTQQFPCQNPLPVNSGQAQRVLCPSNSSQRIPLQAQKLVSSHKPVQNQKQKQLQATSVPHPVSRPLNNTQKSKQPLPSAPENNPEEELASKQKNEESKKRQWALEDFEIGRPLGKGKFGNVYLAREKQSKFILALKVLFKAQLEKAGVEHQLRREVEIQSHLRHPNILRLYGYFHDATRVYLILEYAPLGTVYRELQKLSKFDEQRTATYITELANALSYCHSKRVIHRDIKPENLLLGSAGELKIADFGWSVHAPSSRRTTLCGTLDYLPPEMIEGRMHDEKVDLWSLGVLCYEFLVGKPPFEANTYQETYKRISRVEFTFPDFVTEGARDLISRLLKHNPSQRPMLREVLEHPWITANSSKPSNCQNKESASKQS
In words: Inhibition of aurora A at 1 uM. In outline:
as §1

Assay [4] has as its target Serine/threonine-protein kinase B-raf (Homo sapiens, UniProt P15056, V600E). Briefly: Inhibition of full length B-Raf V600E mutant.
Assay [5] concerns the target Receptor-type tyrosine-protein kinase FLT3 (Homo sapiens) (UniProt P36888). In words: Inhibition of FLT3 at 1 uM. In outline: as §1
Assay [6] in a line: Inhibition of basal ERK phosphorylation in human MALME-3M cells. Format: cell-based.
For assay [7], the target named is Protein-tyrosine kinase 6 (Homo sapiens) (UniProt Q13882). Briefly: Inhibition of PTK6 at 1 uM. The method in brief:
as §1

Assay [8] addresses Tyrosine-protein kinase Fgr (Homo sapiens) (UniProt P09769). In words: Inhibition of FGR at 1 uM. In outline: as §1
Assay [9] concerns the target Tyrosine-protein kinase Srms (Homo sapiens) (UniProt Q9H3Y6). Briefly: Inhibition of SRMS at 1 uM. The method in brief: as §1

Proto-oncogene tyrosine-protein kinase Src (Homo sapiens), sequence (P12931 2-536 limits assumed): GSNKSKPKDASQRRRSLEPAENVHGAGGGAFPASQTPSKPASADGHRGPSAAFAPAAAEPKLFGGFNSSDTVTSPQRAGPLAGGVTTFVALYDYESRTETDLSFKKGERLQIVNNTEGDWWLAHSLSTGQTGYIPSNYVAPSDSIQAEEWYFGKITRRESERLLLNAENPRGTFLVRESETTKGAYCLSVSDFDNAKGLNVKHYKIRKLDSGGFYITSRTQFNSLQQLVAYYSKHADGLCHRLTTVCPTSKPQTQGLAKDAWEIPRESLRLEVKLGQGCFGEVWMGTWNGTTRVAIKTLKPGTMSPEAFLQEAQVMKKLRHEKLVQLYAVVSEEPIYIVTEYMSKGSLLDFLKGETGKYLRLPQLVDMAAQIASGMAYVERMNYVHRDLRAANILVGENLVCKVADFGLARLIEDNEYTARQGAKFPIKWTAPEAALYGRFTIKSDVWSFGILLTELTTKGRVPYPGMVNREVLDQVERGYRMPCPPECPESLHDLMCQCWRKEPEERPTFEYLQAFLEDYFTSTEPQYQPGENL
Protein-tyrosine kinase 6 (Homo sapiens), sequence (Q13882 whole entry, looked up): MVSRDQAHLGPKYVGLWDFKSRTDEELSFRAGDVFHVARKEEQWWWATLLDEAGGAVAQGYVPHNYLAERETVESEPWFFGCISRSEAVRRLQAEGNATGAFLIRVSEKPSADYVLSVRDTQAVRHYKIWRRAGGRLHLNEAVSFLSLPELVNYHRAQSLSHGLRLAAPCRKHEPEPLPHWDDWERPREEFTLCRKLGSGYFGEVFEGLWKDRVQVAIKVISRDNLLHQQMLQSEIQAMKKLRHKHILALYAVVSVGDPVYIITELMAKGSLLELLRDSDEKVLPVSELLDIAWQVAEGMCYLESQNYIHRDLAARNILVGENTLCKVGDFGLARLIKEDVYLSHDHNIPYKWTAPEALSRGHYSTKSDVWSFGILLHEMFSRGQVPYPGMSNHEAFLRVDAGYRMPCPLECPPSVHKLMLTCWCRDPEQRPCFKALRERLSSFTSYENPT
Serine/threonine-protein kinase B-raf, sequence (P15056 2-766 V600E limits assumed): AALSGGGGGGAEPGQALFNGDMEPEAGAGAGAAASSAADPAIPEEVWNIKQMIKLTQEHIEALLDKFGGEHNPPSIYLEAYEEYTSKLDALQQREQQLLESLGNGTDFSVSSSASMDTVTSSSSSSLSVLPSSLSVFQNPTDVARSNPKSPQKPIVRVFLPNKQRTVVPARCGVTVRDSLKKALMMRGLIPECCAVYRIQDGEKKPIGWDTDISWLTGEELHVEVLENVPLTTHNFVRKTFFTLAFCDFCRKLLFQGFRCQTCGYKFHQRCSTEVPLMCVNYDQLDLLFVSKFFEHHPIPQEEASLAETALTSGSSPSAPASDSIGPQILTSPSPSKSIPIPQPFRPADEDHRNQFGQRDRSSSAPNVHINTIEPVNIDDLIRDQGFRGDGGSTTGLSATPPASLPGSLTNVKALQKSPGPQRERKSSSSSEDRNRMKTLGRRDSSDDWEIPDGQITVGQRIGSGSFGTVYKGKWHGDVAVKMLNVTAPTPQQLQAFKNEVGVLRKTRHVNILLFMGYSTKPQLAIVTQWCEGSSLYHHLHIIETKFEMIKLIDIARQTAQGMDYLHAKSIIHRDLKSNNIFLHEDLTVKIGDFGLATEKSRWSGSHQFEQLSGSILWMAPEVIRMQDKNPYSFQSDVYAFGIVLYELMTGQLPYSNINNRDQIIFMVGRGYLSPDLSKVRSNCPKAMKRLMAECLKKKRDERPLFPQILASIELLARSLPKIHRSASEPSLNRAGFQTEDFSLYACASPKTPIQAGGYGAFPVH
Receptor-type tyrosine-protein kinase FLT3 (Homo sapiens), sequence (P36888 whole entry): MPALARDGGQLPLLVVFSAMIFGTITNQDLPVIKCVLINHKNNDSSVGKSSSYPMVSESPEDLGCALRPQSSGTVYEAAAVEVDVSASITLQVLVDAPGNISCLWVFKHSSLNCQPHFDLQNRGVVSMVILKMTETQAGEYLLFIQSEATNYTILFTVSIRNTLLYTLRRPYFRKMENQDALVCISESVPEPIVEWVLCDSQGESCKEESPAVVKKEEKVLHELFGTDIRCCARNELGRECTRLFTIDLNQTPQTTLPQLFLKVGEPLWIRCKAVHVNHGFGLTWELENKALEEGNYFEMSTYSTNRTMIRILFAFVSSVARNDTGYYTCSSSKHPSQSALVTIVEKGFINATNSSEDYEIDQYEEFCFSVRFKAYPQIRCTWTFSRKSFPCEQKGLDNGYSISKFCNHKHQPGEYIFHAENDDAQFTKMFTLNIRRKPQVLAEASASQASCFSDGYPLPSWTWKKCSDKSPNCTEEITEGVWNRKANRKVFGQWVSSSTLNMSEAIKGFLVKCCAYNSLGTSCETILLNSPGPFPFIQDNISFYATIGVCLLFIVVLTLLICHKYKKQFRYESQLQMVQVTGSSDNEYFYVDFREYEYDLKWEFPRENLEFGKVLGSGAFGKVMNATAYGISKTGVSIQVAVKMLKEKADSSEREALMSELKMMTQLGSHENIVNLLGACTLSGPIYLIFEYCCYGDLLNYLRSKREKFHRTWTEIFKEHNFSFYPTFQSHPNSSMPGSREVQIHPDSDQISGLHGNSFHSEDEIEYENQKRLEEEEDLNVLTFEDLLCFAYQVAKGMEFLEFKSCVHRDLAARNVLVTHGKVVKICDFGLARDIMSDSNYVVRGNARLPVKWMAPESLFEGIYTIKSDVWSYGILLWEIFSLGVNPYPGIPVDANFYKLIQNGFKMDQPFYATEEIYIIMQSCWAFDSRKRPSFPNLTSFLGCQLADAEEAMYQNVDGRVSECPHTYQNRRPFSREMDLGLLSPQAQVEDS
Tyrosine-protein kinase Fgr (Homo sapiens), sequence (P09769 2-529 limits assumed): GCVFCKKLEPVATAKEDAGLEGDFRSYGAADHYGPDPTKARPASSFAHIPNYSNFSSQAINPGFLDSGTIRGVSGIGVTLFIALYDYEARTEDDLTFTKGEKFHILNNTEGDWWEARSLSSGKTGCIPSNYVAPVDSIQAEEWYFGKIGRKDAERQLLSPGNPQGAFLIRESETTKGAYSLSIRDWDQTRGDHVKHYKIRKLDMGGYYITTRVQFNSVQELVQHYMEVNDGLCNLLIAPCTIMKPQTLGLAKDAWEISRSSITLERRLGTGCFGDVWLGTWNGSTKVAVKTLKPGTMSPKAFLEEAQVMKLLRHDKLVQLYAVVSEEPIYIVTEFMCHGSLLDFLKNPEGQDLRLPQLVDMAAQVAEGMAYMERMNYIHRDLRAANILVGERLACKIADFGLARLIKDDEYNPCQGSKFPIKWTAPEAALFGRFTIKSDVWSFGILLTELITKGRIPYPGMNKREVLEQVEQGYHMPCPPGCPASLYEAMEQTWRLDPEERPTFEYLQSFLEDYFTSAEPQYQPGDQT
Tyrosine-protein kinase Srms (Homo sapiens), sequence (Q9H3Y6 whole entry): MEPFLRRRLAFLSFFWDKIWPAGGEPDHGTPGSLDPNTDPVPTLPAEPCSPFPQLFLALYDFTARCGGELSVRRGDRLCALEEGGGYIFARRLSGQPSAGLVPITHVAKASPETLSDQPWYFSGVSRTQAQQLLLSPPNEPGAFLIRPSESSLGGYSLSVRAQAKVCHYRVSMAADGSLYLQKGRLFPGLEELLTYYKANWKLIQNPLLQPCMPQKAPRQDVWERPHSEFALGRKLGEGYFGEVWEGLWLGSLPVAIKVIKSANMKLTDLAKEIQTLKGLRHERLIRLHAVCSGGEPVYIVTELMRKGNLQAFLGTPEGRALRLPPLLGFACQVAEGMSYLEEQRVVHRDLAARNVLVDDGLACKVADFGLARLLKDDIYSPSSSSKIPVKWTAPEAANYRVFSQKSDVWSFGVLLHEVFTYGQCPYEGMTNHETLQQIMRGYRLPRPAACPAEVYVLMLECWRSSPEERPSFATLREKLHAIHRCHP
Tyrosine-protein kinase Lck (Homo sapiens), sequence (P06239 2-509 limits assumed): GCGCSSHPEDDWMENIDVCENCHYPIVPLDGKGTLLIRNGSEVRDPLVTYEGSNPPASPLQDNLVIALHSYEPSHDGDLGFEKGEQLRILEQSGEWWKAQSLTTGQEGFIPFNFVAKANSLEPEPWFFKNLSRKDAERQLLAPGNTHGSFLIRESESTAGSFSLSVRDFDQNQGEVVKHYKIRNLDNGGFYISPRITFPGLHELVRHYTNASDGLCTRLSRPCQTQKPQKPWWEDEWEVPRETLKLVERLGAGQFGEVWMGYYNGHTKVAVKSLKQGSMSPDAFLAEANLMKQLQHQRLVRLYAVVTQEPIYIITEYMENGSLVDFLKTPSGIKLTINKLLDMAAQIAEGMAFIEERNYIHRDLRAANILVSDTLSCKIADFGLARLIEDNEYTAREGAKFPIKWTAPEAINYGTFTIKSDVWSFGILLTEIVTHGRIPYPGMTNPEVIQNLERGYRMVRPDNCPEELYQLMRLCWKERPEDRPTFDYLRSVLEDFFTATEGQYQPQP

By inhibition is commonly meant the change of the read-out against control, counted positive when it falls. By IC50 is commonly meant the concentration at which inhibition is half-maximal. As to `COc1n[nH]c2ncc(NC(=O)c3c(F)ccc(NS(=O)(=O)N4CCCC4)c3F)cc12`, the inhibition turned out to be 52% in assay [1]; 90% in assay [2]; 47% in [3]; 85% in assay [5]; 105% in assay [7]; 101% in [8]. Besides, in assay [9], the inhibition was 105%. The IC50 came to 8.6 nM in [4] and 18 nM in assay [6].

Regarding `CCCS(=O)(=O)Nc1ccc(F)c(C(=O)Nc2cnc3[nH]nc(OC)c3c2)c1F`, the inhibition amounted to 22% in assay [1]; 56% in [2]; 1% in assay [3]; 52% in assay [5]; 83% in assay [7]; 88% in assay [8]. Moreover, the inhibition in assay [9] is 94%. This compound showed an IC50 in assay [6] of 19 nM.

For `COc1n[nH]c2ncc(NC(=O)c3c(F)ccc(NS(=O)(=O)c4cccc(F)c4)c3F)cc12`, the inhibition in assay [1] came out at 77%; in assay [2] it was 96%; in assay [3], 52%; in assay [5], 77%; in assay [7] it was 101%; in assay [8], 98%. For the same compound, the inhibition in assay [9] was 98%. Also, the IC50 was 0.7 nM in [4] and 12 nM in [6].

Consider `CCCS(=O)(=O)Nc1cc(F)c(F)c(C(=O)Nc2cnc3[nH]ccc3c2)c1F`, for which the IC50 in [4] was found to be 19 nM; in [6] it was 410 nM.

Regarding `COc1n[nH]c2ncc(NC(=O)c3c(F)ccc(NS(=O)(=O)C4CC4)c3F)cc12`, the half-maximal inhibitory concentration (IC50) in [4] worked out at 63 nM; in [6] it was 170 nM.

For the compound `CCCS(=O)(=O)Nc1ccc(F)c(C(=O)Nc2cnc3[nH]nc(OCC)c3c2)c1F`, the IC50 in assay [4] came out at 2.4 nM; in [6] it was 12 nM.

For the compound `CCCS(=O)(=O)Nc1ccc(F)c(C(=O)Nc2cnc3[nH]nc(OCC4CCC4)c3c2)c1F`, the IC50 in assay [4] came out at 3.5 nM; in assay [6] it was 76 nM.

Consider `CCCS(=O)(=O)Nc1cccc(C(=O)Nc2cnc3[nH]nc(OC)c3c2)c1F`, for which the results for the IC50 in assay [4] and in assay [6] were 13 nM and 38 nM, respectively.

Turning to `CCCS(=O)(=O)Nc1ccc(F)c(C(=O)Nc2cnc3[nH]cc(C)c3c2)c1F`, the IC50 is 16 nM in assay [4] and 62 nM in [6].

For `CCCS(=O)(=O)Nc1ccc(Cl)c(C(=O)Nc2cnc3[nH]ccc3c2)c1`, the figures for the IC50 in assay [4] and in [6] were 88 nM and 2100 nM, respectively.

For `COc1n[nH]c2ncc(NC(=O)c3c(F)ccc(NS(=O)(=O)N(C)C)c3F)cc12`, the IC50 is 18 nM in assay [4] and 63 nM in assay [6].

As to `CCCS(=O)(=O)Nc1cc(F)cc(C(=O)Nc2cnc3[nH]ccc3c2)c1F`, the IC50 in [4] stood at 76 nM; in assay [6], 400 nM.

Regarding `CCCS(=O)(=O)Nc1cccc(C(=O)Nc2cnc3[nH]ccc3c2)c1F`, the IC50 in assay [4] turned out to be 87 nM; in assay [6], 290 nM.

Take `CCCS(=O)(=O)Nc1cc(F)cc(C(=O)Nc2cnc3[nH]nc(OC)c3c2)c1F`: the figures for the IC50 in assay [4] and in assay [6] were 7.5 nM and 80 nM, respectively.

Take `O=C(Nc1cnc2[nH]ccc2c1)c1c(F)ccc(NS(=O)(=O)N2CCCC2)c1F`: the values for the half-inhibitory concentration (IC50) in [4] and in [6] were 120 nM and 170 nM, respectively.
